Data published in ChEMBL document CHEMBL1926665, “Anti-AIDS agents 85. Design, synthesis, and evaluation of 1R,2R-dicamphanoyl-3,3-dimethyldihydropyrano-[2,3-c]xanthen-7(1H)-one (DCX) derivatives as novel anti-HIV agents” (Eur J Med Chem, 2012).

How the values were obtained:
[1] = test system: Human immunodeficiency virus 1; assay: Antiviral activity against wild type HIV1 NL4-3 infected in human TZM-bl cells after 48 hrs by luciferase reporter gene assay; assay type: functional, organism-based; details: Human immunodeficiency virus 1, NL4-3, TZM-bl
In short: (§1)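 Single-round infection of TZM-bl cells (NL4-3 or RTMDR1 strain), with luciferase reporter read-out. Virus at 200 TCID50 was mixed with eight four-fold serial dilutions of sample in growth medium, then incubated 48 h. Luciferase was read by luminometer. EC50 is the concentration giving a 50% drop in RLU versus virus control after background subtraction. Values are means of at least three independent experiments.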

[2] = Selectivity index, ratio of CC50 for human TZM-bl cells to EC50 for wild type HIV1 NL4-3 infected in human TZM-bl cells; assay type: toxicity, cell-based; details: read-out: Ratio CC50/EC50
In short: (§2)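 Selectivity index is CC50 ÷ EC50. CC50 came from the CytoTox-Glo cytotoxicity kit run per the maker's protocol in TZM-bl cells. EC50 came from the 48 h single-round TZM-bl luciferase infection assay (200 TCID50 virus, eight four-fold dilutions) against the NL4-3 or RTMDR1 strain. Values are averaged from at least three independent experiments.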

[3] = Cytotoxicity against human TZM-bl cells by CytoTox-Glo assay; assay type: cell-based
[4] = test system: Human immunodeficiency virus 1; assay: Ratio of 2-EDCP EC50 to compound EC50 for wild type HIV1 NL4-3 infected in human TZM-bl cells; assay type: functional
[5] = test system: Human immunodeficiency virus 1; assay: Antiviral activity against drug-resistance HIV1 RTMDR1 infected in human TZM-bl cells after 48 hrs by luciferase reporter gene assay; assay type: functional, organism-based; details: Human immunodeficiency virus 1, RTMDR1, TZM-bl; in short: as §1
[6] = Selectivity index, ratio of CC50 for human TZM-bl cells to EC50 for drug-resistance HIV1 RTMDR1 infected in human TZM-bl cells; assay type: toxicity, cell-based; details: read-out: Ratio CC50/EC50; in short: as §2
[7] = test system: Human immunodeficiency virus 1; assay: Antiviral activity against drug-resistance HIV1; assay type: functional, organism-based
[8] = test system: Human immunodeficiency virus 1; assay: Antiviral activity against wild type HIV1; assay type: functional, organism-based

SMILES	EC50 [1] [nM]	selectivity ratio [2]	CC50 [3] [nM]	Ratio EC50 [4]	EC50 [5] [nM]	selectivity ratio [6]	EC50 [7] [nM]	EC50 [8] [nM]
COc1cc2c(c3oc4cc(C#N)ccc4c(=O)c13)[C@@H](OC(=O)C13CCC(C)(C(=O)O1)C3(C)C)[C@@H](OC(=O)C13CCC(C)(C(=O)O1)C3(C)C)C(C)(C)O2 (stereo partly drawn)	200	45.4	9080	–	–	–	–	–
COc1cc2c(c3oc4ccc(C#N)cc4c(=O)c13)[C@@H](OC(=O)C13CCC(C)(C(=O)O1)C3(C)C)[C@@H](OC(=O)C13CCC(C)(C(=O)O1)C3(C)C)C(C)(C)O2 (stereo partly drawn)	290	> 47.8	> 13800	–	–	–	–	–
COc1cc2c(c3oc4ccccc4c(=O)c13)[C@@H](OC(=O)C13CCC(C)(C(=O)O1)C3(C)C)[C@@H](OC(=O)C13CCC(C)(C(=O)O1)C3(C)C)C(C)(C)O2 (stereo partly drawn)	63	> 227	> 14300	1.5	74	> 193	–	–
COc1cc2c(c3oc4ccccc4/c(=N\O)c13)[C@@H](OC(=O)C13CCC(C)(C(=O)O1)C3(C)C)[C@@H](OC(=O)C13CCC(C)(C(=O)O1)C3(C)C)C(C)(C)O2 (stereo partly drawn)	120	> 118	> 13900	–	–	–	–	–
COc1cc2c(c3oc4c(C)cccc4c(=O)c13)[C@@H](OC(=O)C13CCC(C)(C(=O)O1)C3(C)C)[C@@H](OC(=O)C13CCC(C)(C(=O)O1)C3(C)C)C(C)(C)O2 (stereo partly drawn)	1520	2.84	4320	–	–	–	–	–
COc1cc2c(c3oc4cc(C)ccc4c(=O)c13)[C@@H](OC(=O)C13CCC(C)(C(=O)O1)C3(C)C)[C@@H](OC(=O)C13CCC(C)(C(=O)O1)C3(C)C)C(C)(C)O2 (stereo partly drawn)	95	> 147	> 14000	–	363	> 38.6	–	–
COc1cc2c(c3oc4ccc(C)cc4c(=O)c13)[C@@H](OC(=O)C13CCC(C)(C(=O)O1)C3(C)C)[C@@H](OC(=O)C13CCC(C)(C(=O)O1)C3(C)C)C(C)(C)O2 (stereo partly drawn)	65	175	11400	–	81	141	–	–
COc1cc2c(c3oc4cccc(C)c4c(=O)c13)[C@@H](OC(=O)C13CCC(C)(C(=O)O1)C3(C)C)[C@@H](OC(=O)C13CCC(C)(C(=O)O1)C3(C)C)C(C)(C)O2 (stereo partly drawn)	150	77.3	11600	–	370	31.4	–	–
COc1ccc2c(=O)c3c(OC)cc4c(c3oc2c1)[C@@H](OC(=O)C12CCC(C)(C(=O)O1)C2(C)C)[C@@H](OC(=O)C12CCC(C)(C(=O)O1)C2(C)C)C(C)(C)O4 (stereo partly drawn)	362	> 37.8	> 13700	–	–	–	–	–
COc1ccc2oc3c4c(cc(OC)c3c(=O)c2c1)OC(C)(C)[C@H](OC(=O)C12CCC(C)(C(=O)O1)C2(C)C)[C@@H]4OC(=O)C12CCC(C)(C(=O)O1)C2(C)C (stereo partly drawn)	120	88.8	10800	–	420	25.7	–	–
COc1cccc2oc3c4c(cc(OC)c3c(=O)c12)OC(C)(C)[C@H](OC(=O)C12CCC(C)(C(=O)O1)C2(C)C)[C@@H]4OC(=O)C12CCC(C)(C(=O)O1)C2(C)C (stereo partly drawn)	1700	6.83	11600	–	–	–	–	–
COc1cc(C)c2c(=O)c3c(OC)cc4c(c3oc2c1)[C@@H](OC(=O)C12CCC(C)(C(=O)O1)C2(C)C)[C@@H](OC(=O)C12CCC(C)(C(=O)O1)C2(C)C)C(C)(C)O4 (stereo partly drawn)	140	> 192	> 26800	–	–	–	–	–
COc1cc2c(c3oc4cccc(O)c4c(=O)c13)[C@@H](OC(=O)C13CCC(C)(C(=O)O1)C3(C)C)[C@@H](OC(=O)C13CCC(C)(C(=O)O1)C3(C)C)C(C)(C)O2 (stereo partly drawn)	330	24.5	8100	–	–	–	–	–
COc1cc2c(c3oc4c(F)cccc4c(=O)c13)[C@@H](OC(=O)C13CCC(C)(C(=O)O1)C3(C)C)[C@@H](OC(=O)C13CCC(C)(C(=O)O1)C3(C)C)C(C)(C)O2 (stereo partly drawn)	230	33.9	7800	–	–	–	–	–
COc1cc2c(c3oc4ccc(F)cc4c(=O)c13)[C@@H](OC(=O)C13CCC(C)(C(=O)O1)C3(C)C)[C@@H](OC(=O)C13CCC(C)(C(=O)O1)C3(C)C)C(C)(C)O2 (stereo partly drawn)	100	260	26000	–	160	162	–	–
COc1cc2c(c3oc4cccc(F)c4c(=O)c13)[C@@H](OC(=O)C13CCC(C)(C(=O)O1)C3(C)C)[C@@H](OC(=O)C13CCC(C)(C(=O)O1)C3(C)C)C(C)(C)O2 (stereo partly drawn)	62	> 224	> 13900	–	65	> 214	–	–
COc1cc2c(c3oc4ccc(Br)cc4c(=O)c13)[C@@H](OC(=O)C13CCC(C)(C(=O)O1)C3(C)C)[C@@H](OC(=O)C13CCC(C)(C(=O)O1)C3(C)C)C(C)(C)O2 (stereo partly drawn)	1470	6.83	9230	–	–	–	–	–
COc1cc2c(c3oc4ccc(CBr)cc4c(=O)c13)[C@@H](OC(=O)C13CCC(C)(C(=O)O1)C3(C)C)[C@@H](OC(=O)C13CCC(C)(C(=O)O1)C3(C)C)C(C)(C)O2 (stereo partly drawn)	4530	> 5.55	> 25200	–	–	–	–	–
CC1(C)Oc2ccc3c(=O)c4ccccc4oc3c2[C@@H](OC(=O)C23CCC(C)(C(=O)O2)C3(C)C)[C@H]1OC(=O)C12CCC(C)(C(=O)O1)C2(C)C (stereo partly drawn)	308	> 96.8	> 29800	–	546	> 54.6	–	–
Cc1cc(=O)c2c(C)cc3c(c2o1)[C@@H](OC(=O)C12CCC(C)(C(=O)O1)C2(C)C)[C@@H](OC(=O)C12CCC(C)(C(=O)O1)C2(C)C)C(C)(C)O3 (stereo partly drawn)	–	–	–	–	–	–	490	36
CCc1cc(=O)c2ccc3c(c2o1)[C@@H](OC(=O)C12CCC(C)(C(=O)O1)C2(C)C)[C@@H](OC(=O)C12CCC(C)(C(=O)O1)C2(C)C)C(C)(C)O3 (stereo partly drawn)	89	136	12100	–	110	110	110	70
